Sequences and labels used below:
B1: tRNA (parent)
chain: GUUCCGUUGGCGUAAUGGUAACGCGUCUCCCUCCUAAGGAGAAGACUGCGGGUUCGAGUCCCGUACGGAACG

Variants at the floor of the assay were thinned out. A value given as a limit tells only on which side of the number the result lay.

Variants of B1 are the subject of this data set. The data set is described as follows: yeast fitness relative to wild type (ratio to wild type); higher = fitter; tRNA-Arg(CCU), competitive growth, 37 C, YPD. The essentials: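 Gene amplicons from the start population and from each of six end populations were read by 100-nucleotide paired-end sequencing. Those end populations came from pooled Saccharomyces cerevisiae strains carrying tRNA-Arg(CCU) gene variants at the native locus, competed in YPD at 37°C for 24 hours. Fitness relative to wild type was worked out from changes in genotype frequencies. Genotypes needed ≥ 100 starting reads, and estimates < 0.5 were set to 0.5.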
Take GUUCCGUUGGCGUAAUGGUAAAGCGUCUGCCUCCUAAGGAGAAAACUGCGGGUUCGAGUCCCGGACGGAACG: the yeast fitness is no more than 0.5.

On to GUUCCGUUGGCGUAAUGGUAAAACGUCUCCCUUGUAAGGAGAAGACUGCGGGUUCGAGUGCCGUACAGAACG, for which the yeast fitness was no more than 0.5.

Turning to GUUCCGUUGGCGUAAUGGUAAACCGUUUCCCUCCUAAGGAGAAGACUGCGGGUUCGAGUCCCGUACGGAACG, the yeast fitness is no more than 0.5.

Turning to GUUCCGUUGGCGUAAUGGUAAAGCGUCCCCCUCCUAAGGAGGAGACAGCGGGUUCGAGUCCCGUACGGAACG, the yeast fitness worked out at 0.64.

With GUUCCGUUGGCGUAAUGGUAAAGCGUCUCCCUCCUAAGGAGAAGACUGCGGGUUCGAGUCCCGUAGGGAACG, the yeast fitness was 0.714.

With GUUCCGUUGGCGUAAUGGUAAAGCGUCUCCCUCCUAAGGAGAAGAAUGCGGGUUCGAGUCCCGUUCGGAACG, the yeast fitness came out at 0.687.

GUUCCGUUGGCGUAAUGGUAAAGCGUCUUCCUCCUAAGGAGAAGACUGCGGGUUCGAGUACCGUAUGGAACG: the yeast fitness is no more than 0.5.

As for GUUCCGUUGGCGUAAUGGUAAAGCGUCUUCCUCCUAAGGAGAAGACUGCGGGUUCGAGUCCCGUACGGAACG, the yeast fitness came out at 0.621.

As to GUUCCGUUGGCGUAAUGGUAAAGCGUCUCCCUCCUAAGGAGAAGACAGCGGGUUCGAGUCCCCUACGGAACG, the yeast fitness is no more than 0.5.

Turning to GUUCCGUUGGCGUAAUGGUAAACCGUCUCCCUCCUAAGGAGAAGACUGCGGGUUCGAGUCCCGUACGGAACG, the yeast fitness was determined as 0.535.

On to GUUCCGUUGGCGUAAUGGUAAAGCGUCUCCGUCCUAGCGAGAGGACUGCGGGUUCGACUCCCGUACGGAACG, for which the yeast fitness came out at 0.532.

On to GUUCCGUUGGCGUAAUGGUAAAACGUCUCCCUCCUAGGGAGAAGACUGCGGGUUCGAGUCCCGUACGGUACG, for which the yeast fitness is no more than 0.5.

In the case of GUUCCGUUGGCGUAAUGGUAAAGCGUCGCCGUCCUAAGGAGUAGACUGCGGGUUCGAGUCUCGUACGGAACG, the yeast fitness was no more than 0.5.

With GUUCCGUUGGCGUAAUGGUAAAGCAUCUCCCUCCUAAGGAGAAAACUGCGGGUUCGAGUCCCGUACGGAACG, the yeast fitness was 0.65.

GUUCCGUUGGCGUAAUGGUAAAGCGUCUCCCUCGUGAGGAGAAGACUCCGGGUUCGAGUCCCGUACGGAACG: the yeast fitness is no more than 0.5.

Turning to GUUCCGUUGGCGUAAUGGUAAAGCGUCUCCCUCCUAAGGAGAAGACUGCCGGUUCGAGUCCCGUACGGAGCG, the yeast fitness was no more than 0.5.

In the case of GUUCCGUUGGCGUAAUGGUAAAGCGUCUCCCUCCUAAGGAGAAGACUGCGCGUUCGAGUCCCGUAUGGAACG, the yeast fitness was no more than 0.5.

On to GUUCCGUUGGCGUAAUGGUAAAGCGUCUCCCUCCUAAGGAGAAGACUGCGGGUUUGAGUCCCGUACGGAACG, for which the yeast fitness came to 0.918.

With GUUCCGUUGGCGUAAUGGUAAAGCGUCUCCCUCCUAAGGAGAAGACUGCGGGUUGGAGUCCCGUACGGAACG, the yeast fitness was determined as 0.63.

Consider GUUCCGUUGGCGUAAUGGUAAACCGUCUCCCUCCUAAGGAGGAGACUGCGGGUUCGAGUCCCGUACGGAACG, for which the yeast fitness is no more than 0.5.

For the variant GUUCCGUUGGCGUAAUGGUAAAGCGUCUCCCUUCUAAGGAGAAGACUGCGGGUUCGAGUCCCGUACGGAACG, the yeast fitness was determined as 0.604.

GUUCCGUUGGCGUAAUGGUAAAGCGUCUCCCUCCUAAGGAGAAGACUGGGGGUUCGAGUCCCGUACAGAACG: the yeast fitness was no more than 0.5.

Take GUUCCGUUGGCGUAAUGGUAAAGCGUCGCCCUCCUAAGGAGAAGACUGCGGGUUCGAGUCCCGUACUGAACG: the yeast fitness is no more than 0.5.

For the variant GUUCCGUUGGCGUAAUGGUAAAGCGUCUCUGUCCUAAGGAGAAGACUGCGGGUUCGAGUCCCGUACGGAACG, the yeast fitness worked out at 0.551.

Regarding GUUCCGUUGGCGUAAUGGUAAAGCGUCUCCUUCCUAAGGAGAAGACUGCGGGUUCGAGUCCCGUACGGAACG, the yeast fitness is 1.07.

Take GUUCCGUUGGCGUAAUGGUAAAGCGUCUCCGUCCUAAGGAGAAGACUGCGGGUUCGAGUCCCGUACGGAACG: the yeast fitness was 0.749.

On to GUUCCGUUGGCGUAAUGGUAAAGCGUCUCUCUCCCAAGGAGAAGACUGCGGGUUCGAGUCCCGUACGGAACG, for which the yeast fitness was no more than 0.5.

For GUUCCGUUGGCGUAAUGGUAAAGCGUCUCCCUCCUAAGGAGAAGACUGCGGGUUAGUGUCCCGUACGGAACG, the yeast fitness is no more than 0.5.

GUUCCGUUGGCGUAAUGGUAAAGCGUCUCCCCCCUAAGGAGAAGACUGCGGGUUCGAGUCCCGUACGGAACG: the yeast fitness was found to be 0.869.

Take GUUCCGUUGGCGUAAUGGUAAAGCGUCUCCCUCCUAAGGAGAAGACUGCGGGUUCGAGUUCCGUACGGAACG: the yeast fitness amounted to 0.682.

As for GUUCCGUUGGCGUAAUGGUAAAGCGUCUCCCUCCUAAGGAGAAGACUGCGGGUUCGAGUGCCGUACGGAACG, the yeast fitness worked out at 0.57.

Take GUUCCGUUGGCGUAAUGGUAAAGCGUCUCCCUCCUAAGGAGAAGACUACGAGUUCGAGUCCCGUACGGAACG: the yeast fitness is 0.582.

GUUCCGUUGGCGUAAUGGUAAAGCGUCUCCCUCCUAAGGAGAAGACUGCGCGUUCGAGUCCCGUACGGUACG: the yeast fitness amounted to 0.74.

With GUUCCGUUGGCGUAAUGGUAAAGCGUCUCCCUCCUAAGGAGAAGAGUGCGGAUUCGAGUCCCGUACGGAACG, the yeast fitness was no more than 0.5.

Turning to GUUCCGUUGGCGUAAUGGUAAAGCGUCUCCCUCCUAAGGAGAAGACUGCGGGUUCGAGUCCCGUACUGAACG, the yeast fitness worked out at 0.774.

Regarding GUUCCGUUGGCGUAAUGGUAAACCGUCUCCCUCCUCAGGAGAAGACUGCGGGUUCGAGUGCCGUCCGGAACG, the yeast fitness is no more than 0.5.

Consider GUUCCGUUGGCGUAAUGGUAAACCGUCUCCCUCCUAAGGAGAAGACUGGGGGUUCGAGUCCCGUACGGAACG, for which the yeast fitness is no more than 0.5.

Source of the values: the RNAGym collection of RNA variant scans (doi:10.1126/science.aae0568).
